The source of these data is ChEMBL document CHEMBL1144435, “Effects of positional and geometrical isomerism on the biological activity of some novel oxazolidinones” (2005).

Assay [1] deals with Mycolicibacterium smegmatis. The assay is described as follows: In vitro minimum inhibitory concentration of compound against Mycobacterium smegmatis MTCC 006. Format: functional.
Assay [2] deals with Enterococcus faecalis. Put plainly: In vitro minimum inhibitory concentration against vancomycin-resistant Enterococcus faecalis NCTC 12201. Type of assay: functional. In a few lines:
(§1)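 Broth microdilution per NCCLS guidelines. Doubling dilutions from 32-1 µg/mL in Mueller Hinton medium. Final inoculum 1-5 × 10^5 cfu/mL. Plates incubated overnight in ambient air at 35 °C. Linezolid and streptomycin run as controls.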

For assay [3], the system named is Enterococcus faecium. The assay is described as follows: In vitro minimum inhibitory concentration against vancomycin-resistant Enterococcus faecium NCTC 12202. Format: functional. An outline of the steps: as §1
In assay [4] the test system is Staphylococcus aureus. Put plainly: In vitro minimum inhibitory concentration of compound against Staphylococcus aureus ATCC 49951 (Smith). Format: functional. In a few lines: as §1
For assay [5], the system named is Enterococcus faecalis. Put plainly: In vitro minimum inhibitory concentration against Enterococcus faecalis ATCC 29212. Type of assay: functional. An outline of the steps: as §1
Assay [6] concerns Staphylococcus aureus. Put plainly: In vitro minimum inhibitory concentration of compound against Methicillin-sensitive Staphylococcus aureus ATCC 29213. Type of assay: functional. An outline of the steps: as §1
In assay [7] the test system is Staphylococcus aureus. Put plainly: In vitro minimum inhibitory concentration of compound against Methicillin-resistant Staphylococcus aureus ATCC 33591.

Converted amounts (≈) assume the structure as drawn.

For `CC(=O)NC[C@H]1CN(c2ccc(/C=C(\C#N)n3nc4ccccc4n3)c(F)c2)C(=O)O1`, the minimum inhibitory concentration (MIC) is more than 32 µg/mL in assay [1]; 32 µg/mL (≈ 76.1 µM) in assay [2]; 32 µg/mL (≈ 76.1 µM) in assay [3]; 16 µg/mL (≈ 38.1 µM) in assay [4]; 32 µg/mL (≈ 76.1 µM) in assay [5]; 8 µg/mL (≈ 19 µM) in assay [6]. The MIC in assay [7] was determined as 16 µg/mL (≈ 38.1 µM).

Consider `CC(=O)NC[C@H]1CN(c2ccc(/C=C(/C#N)n3nnc4ccccc43)cc2)C(=O)O1`, for which the MIC in assay [1], in assay [2], in assay [3], in assay [4], in assay [5] and in assay [6] was more than 32 µg/mL in each case. This molecule also yielded an MIC in assay [7] of more than 32 µg/mL.

As to `CC(=O)NC[C@H]1CN(c2ccc(/C=C(\C#N)c3nc4ccccc4n3C)cc2)C(=O)O1`, the minimal inhibitory concentration (MIC) in assay [1], in assay [2], in assay [3], in assay [4], in assay [5] and in assay [6] was more than 32 µg/mL throughout.

For `C/C(S)=N/C[C@H]1CN(c2ccc(/C=C(\C#N)n3nc4ccccc4n3)cc2)C(=O)O1`, the minimum inhibitory concentration (MIC) in assay [1] was more than 32 µg/mL; in assay [2], 4 µg/mL (≈ 9.56 µM); in assay [3], 4 µg/mL (≈ 9.56 µM); in assay [4], 2 µg/mL (≈ 4.78 µM); in assay [5] it was 4 µg/mL (≈ 9.56 µM); in assay [6], 2 µg/mL (≈ 4.78 µM). The molecule further registered an MIC in assay [7] of 2 µg/mL (≈ 4.78 µM).

Regarding `CC(=O)NC[C@H]1CN(c2ccc(/C=C(\C#N)n3cnc4ccccc43)cc2)C(=O)O1`, the minimum inhibitory concentration (MIC) in assay [1] was more than 32 µg/mL; in assay [2], 32 µg/mL (≈ 79.7 µM); in assay [3], 32 µg/mL (≈ 79.7 µM); in assay [4], 16 µg/mL (≈ 39.9 µM); in assay [5], 32 µg/mL (≈ 79.7 µM); in assay [6], 16 µg/mL (≈ 39.9 µM). The molecule also gave a minimal inhibitory concentration (MIC) in assay [7] of 16 µg/mL (≈ 39.9 µM).

On to `CC(=O)NC[C@H]1CN(c2ccc(/C=C(\C#N)n3nc4ccccc4n3)cc2)C(=O)O1`, for which the MIC was more than 32 µg/mL in assay [1]; 8 µg/mL (≈ 19.9 µM) in assay [2]; 8 µg/mL (≈ 19.9 µM) in assay [3]; 8 µg/mL (≈ 19.9 µM) in assay [4]; 8 µg/mL (≈ 19.9 µM) in assay [5]; 8 µg/mL (≈ 19.9 µM) in assay [6]. It took 8 µg/mL (≈ 19.9 µM) to inhibit growth in assay [7] (MIC).

For the molecule `CC(=O)NC[C@H]1CN(c2ccc(/C=C(\C#N)c3nc4ccccc4s3)cc2)C(=O)O1`, the MIC in assay [1], in assay [2], in assay [3], in assay [4], in assay [5] and in assay [6] was more than 32 µg/mL in each case.

Turning to `CC(=O)NC[C@H]1CN(c2ccc(/C=C(\C#N)c3nc4ccccc4o3)cc2)C(=O)O1`, the MIC in assay [1], in assay [2], in assay [3], in assay [4], in assay [5] and in assay [6] was more than 32 µg/mL in each case.

As for `CC(=O)NC[C@H]1CN(c2ccc(/C=C(\C#N)n3nnc4ccccc43)cc2)C(=O)O1`, the MIC in assay [1] is more than 32 µg/mL; in assay [2], 32 µg/mL (≈ 79.5 µM); in assay [3], 32 µg/mL (≈ 79.5 µM); in assay [4] it was 16 µg/mL (≈ 39.8 µM); in assay [5], 32 µg/mL (≈ 79.5 µM); in assay [6], 16 µg/mL (≈ 39.8 µM). Besides, the lowest concentration to inhibit growth in assay [7] (MIC) was 16 µg/mL (≈ 39.8 µM).

In the case of `CC(=O)NC[C@H]1CN(c2ccc(/C=C(\C#N)c3nc4ccccc4[nH]3)cc2)C(=O)O1`, the MIC in assay [1], in assay [2], in assay [3], in assay [4], in assay [5] and in assay [6] was more than 32 µg/mL in each case.

`CC(=O)NC[C@H]1CN(c2ccc(N3CCOCC3)c(F)c2)C(=O)O1` [LINEZOLID]: the minimum inhibitory concentration (MIC) in assay [1] and in assay [3] was 2 µg/mL (≈ 5.93 µM) throughout.

Consider `CN[C@@H]1[C@H](O[C@H]2[C@H](O[C@H]3[C@H](O)[C@@H](O)[C@H](N=C(N)N)[C@@H](O)[C@@H]3N=C(N)N)O[C@@H](C)[C@]2(O)C=O)O[C@@H](CO)[C@H](O)[C@H]1O` [STREPTOMYCIN], for which the MIC in assay [1] was 0.5 µg/mL (≈ 0.86 µM); in assay [2], more than 32 µg/mL; in assay [3] it was 32 µg/mL (≈ 55 µM); in assay [4], 2 µg/mL (≈ 3.44 µM); in assay [5] it was more than 32 µg/mL; in assay [6], 4 µg/mL (≈ 6.88 µM). For the same molecule, the MIC in assay [7] was more than 32 µg/mL.

What is called MIC is the smallest concentration in the dilution series that meets the test's criterion for growth inhibition. Lower therefore signals a more susceptible organism.
